# Assay results: ChEMBL document CHEMBL1148174, “Antihyperlipidemic effect of flavonoids from Pterocarpus marsupium” (1993)
# What was measured:
# Type in all cases: functional
# [1] = system: Rattus norvegicus; assay: Antihyperlipidemic activity in diet-induced hyperlipidemic rat model assessed as serum triglyceride level at 40 mg/kg, po administered once daily in morning through gastric intubation for 14 days measured after 4 hrs of last dose
# In short: (§1)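 Male Charles Foster albino rats (200–250 g) fed a hyperlipidemic diet. Compound suspended in 5% EtOH/saline, given by gastric intubation each morning for 14 days; controls got vehicle. Killed 4 h after the last dose, serum taken by cardiac puncture. TC by Abell method, TG by Gottfried–Rosenberg, HDL-C by kit. LDL-C and VLDL-C by Friedewald calculation. Atherogenic index = (TC−HDL-C)/HDL-C. Mean ± SEM, n=6, t-test.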
# [2] = system: Rattus norvegicus; assay: Antihyperlipidemic activity in Triton-induced hyperlipidemic rat model assessed as serum total lipid level at 75 mg/kg, po administered for 2 days through gastric intubation immediately and 20 hrs after triton challenge measured after 4 hrs of last dose
# In short: (§2)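 Male Charles Foster albino rats (200–250 g), fasted 24 h, given Triton 400 mg/kg ip in saline. Compound given orally by gastric intubation right after Triton and again 20 h later. Killed by decapitation 4 h after the second dose. Serum separated and stored at −20°. Total cholesterol by Abell method, triglycerides by Gottfried–Rosenberg, total lipid by Frings–Dunn. Mean ± SEM, n=6, Student's t-test versus control.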
# [3] = system: Rattus norvegicus; assay: Antihyperlipidemic activity in Triton-induced hyperlipidemic rat model assessed as serum total cholesterol level at 75 mg/kg, po administered for 2 days through gastric intubation immediately and 20 hrs after triton challenge measured after 4 hrs of last dose; in short: as §2
# [4] = system: Rattus norvegicus; assay: Antihyperlipidemic activity in diet-induced hyperlipidemic rat model assessed as ratio of HDLC to serum total cholesterol level at 40 mg/kg, po administered once daily in morning through gastric intubation for 14 days measured after 4 hrs of last dose
# [5] = system: Rattus norvegicus; assay: Antihyperlipidemic activity in Triton-induced hyperlipidemic rat model assessed as serum triglyceride level at 75 mg/kg, po administered for 2 days through gastric intubation immediately and 20 hrs after triton challenge measured after 4 hrs of last dose; in short: as §2
# [6] = system: Rattus norvegicus; assay: Antihyperlipidemic activity in diet-induced hyperlipidemic rat model assessed as serum LDLC level at 40 mg/kg, po administered once daily in morning through gastric intubation for 14 days measured after 4 hrs of last dose; in short: as §1
# [7] = system: Rattus norvegicus; assay: Antihyperlipidemic activity in diet-induced hyperlipidemic rat model assessed as serum HDLC level at 40 mg/kg, po administered once daily in morning through gastric intubation for 14 days measured after 4 hrs of last dose; in short: as §1
# [8] = system: Rattus norvegicus; assay: Antihyperlipidemic activity in diet-induced hyperlipidemic rat model assessed as serum total cholesterol level at 40 mg/kg, po administered once daily in morning through gastric intubation for 14 days measured after 4 hrs of last dose; in short: as §1
# [9] = system: Rattus norvegicus; assay: Antihyperlipidemic activity in diet-induced hyperlipidemic rat model assessed as serum VLDLC level at 40 mg/kg, po administered once daily in morning through gastric intubation for 14 days measured after 4 hrs of last dose; in short: as §1
# [10] = system: Rattus norvegicus; assay: Antihyperlipidemic activity in diet-induced hyperlipidemic rat model assessed as atherogenic index at 40 mg/kg, po administered once daily in morning through gastric intubation for 14 days measured after 4 hrs of last dose; in short: as §1
Structure (SMILES),Activity [1] [mg/dL],Activity [2] [mg%],Activity [3] [mg%],Ratio [4],Activity [5] [mg%],Activity [6] [mg/dL],Activity [7] [mg/dL],Activity [8] [mg/dL],Activity [9] [mg/dL],AI [10]
O=C1C[C@@H](c2ccc(O)cc2)Oc2cc(O)ccc21 [LIQUIRTIGENIN],198.1,837.3,406.7,0.11,572.9,245.7,38.01,323.2,39.6,7.5
COc1cc(O)cc2c1C(=O)C(O)(Cc1ccc(O)cc1)O2 (stereo unspecified) [CARPUSIN],190,,,0.09,,292.8,32,350.6,41.1,
